ChEMBL document CHEMBL1131114 (J Med Chem, 1998)
pIC50: −log10 of the molar value.

The molecules below were run against Sodium-dependent dopamine transporter (Rattus norvegicus, UniProt P23977) (assay: Displacement of [3H]WIN-35428(0.5 nM) from Dopamine transporter).
Sodium-dependent dopamine transporter, sequence (P23977 whole entry): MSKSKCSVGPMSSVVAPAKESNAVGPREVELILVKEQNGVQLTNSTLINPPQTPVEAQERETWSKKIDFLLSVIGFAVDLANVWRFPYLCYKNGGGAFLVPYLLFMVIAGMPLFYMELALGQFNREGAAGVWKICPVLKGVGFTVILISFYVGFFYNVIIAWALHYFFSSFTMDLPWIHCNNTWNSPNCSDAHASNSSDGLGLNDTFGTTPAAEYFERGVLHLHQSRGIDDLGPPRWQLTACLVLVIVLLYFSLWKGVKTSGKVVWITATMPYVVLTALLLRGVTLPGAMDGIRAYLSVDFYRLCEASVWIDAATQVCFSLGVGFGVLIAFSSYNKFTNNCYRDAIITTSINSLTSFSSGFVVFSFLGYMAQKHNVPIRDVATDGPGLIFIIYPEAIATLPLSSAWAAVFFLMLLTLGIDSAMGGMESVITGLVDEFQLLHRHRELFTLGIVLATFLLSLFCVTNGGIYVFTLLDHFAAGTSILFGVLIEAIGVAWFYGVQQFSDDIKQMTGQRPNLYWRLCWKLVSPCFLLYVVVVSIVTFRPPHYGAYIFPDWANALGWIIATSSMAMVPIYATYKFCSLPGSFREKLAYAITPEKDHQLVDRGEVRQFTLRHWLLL
Procedure, shortened: (§1)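 IC50 is taken as inhibition of specific binding. Values are mean ± standard error of three or four experiments, with triplicate determinations at each concentration.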
With `Fc1ccc([C@@H]2CC3CCC(N3)[C@@H]2COc2ccc3c(c2)OCO3)cc1` (stereo partly specified) the pIC50 was 7.56.
Work on `Fc1ccc([C@H]2CC3CCC(N3)[C@@H]2COc2ccc3c(c2)OCO3)cc1` (stereo partly specified) yielded a pIC50 of 6.85.
Work on `CN1C2CC[C@@H]1C[C@H](c1ccc(F)cc1)[C@H]2COc1ccc2c(c1)OCO2` yielded a pIC50 of 6.76.
Work on `CN1C2CC[C@@H]1[C@H](COc1ccc3c(c1)OCO3)[C@H](c1ccc(F)cc1)C2` yielded a pIC50 of 5.82.
For `CN1C2CC[C@@H]1[C@@H](COc1ccc3c(c1)OCO3)[C@H](c1ccc(F)cc1)C2`, the pIC50 was 5.98.
`CN1C2CC[C@@H]1C[C@H](c1ccc(F)cc1)[C@@H]2COc1ccc2c(c1)OCO2` showed a pIC50 of 6.51.
Work on `CN1C2CC[C@@H]1C[C@@H](c1ccc(F)cc1)[C@@H]2COc1ccc2c(c1)OCO2` yielded a pIC50 of 8.52.
`CN1C2CC[C@@H]1[C@@H](COc1ccc3c(c1)OCO3)[C@@H](c1ccc(F)cc1)C2` gave a pIC50 of 6.53.
`Fc1ccc([C@H]2CC3CCC(N3)[C@H]2COc2ccc3c(c2)OCO3)cc1` (stereo in doubt; 4a) showed a pIC50 of 6.08.
Work on `Fc1ccc([C@@H]2CC3CCC(N3)[C@H]2COc2ccc3c(c2)OCO3)cc1` (stereo in doubt; 4c) yielded a pIC50 of 8.41.
`Fc1ccc([C@@H]2CC3CCC(N3)[C@H]2COc2ccc3c(c2)OCO3)cc1` (stereo in doubt; 4d) gave a pIC50 of 5.92.
`Fc1ccc([C@H]2CC3CCC(N3)[C@H]2COc2ccc3c(c2)OCO3)cc1` (stereo in doubt; 4f) gave a pIC50 of 6.39.

What follows are molecules tested against Norepinephrine transporter (Rattus norvegicus, UniProt Q9WTR4) (assay: Inhibition of [3H]nisoxetine (0.5 nM) binding to Noradrenaline transporter).
Norepinephrine transporter, sequence (Q9WTR4 whole entry): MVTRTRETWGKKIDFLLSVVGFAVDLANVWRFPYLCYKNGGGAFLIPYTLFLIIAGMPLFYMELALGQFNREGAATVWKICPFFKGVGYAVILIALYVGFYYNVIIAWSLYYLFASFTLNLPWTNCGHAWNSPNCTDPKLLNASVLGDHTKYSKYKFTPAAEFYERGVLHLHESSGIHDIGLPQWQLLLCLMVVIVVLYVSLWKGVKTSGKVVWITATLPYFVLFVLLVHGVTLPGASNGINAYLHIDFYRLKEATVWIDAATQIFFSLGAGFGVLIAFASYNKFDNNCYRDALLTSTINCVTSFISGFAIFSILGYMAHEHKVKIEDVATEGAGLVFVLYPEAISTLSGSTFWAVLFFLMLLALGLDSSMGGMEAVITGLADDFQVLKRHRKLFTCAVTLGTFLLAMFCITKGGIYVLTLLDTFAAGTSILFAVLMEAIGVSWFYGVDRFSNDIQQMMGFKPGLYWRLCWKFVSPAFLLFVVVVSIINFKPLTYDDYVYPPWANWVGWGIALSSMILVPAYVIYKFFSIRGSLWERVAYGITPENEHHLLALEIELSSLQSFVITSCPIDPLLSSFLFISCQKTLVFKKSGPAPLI
Procedure, shortened: as §1
Molecule `Fc1ccc([C@@H]2CC3CCC(N3)[C@@H]2COc2ccc3c(c2)OCO3)cc1` (stereo partly specified) has a pIC50 of 5.77.
Molecule `Fc1ccc([C@H]2CC3CCC(N3)[C@@H]2COc2ccc3c(c2)OCO3)cc1` (stereo partly specified) has a pIC50 of 5.60.
Work on `CN1C2CC[C@@H]1C[C@H](c1ccc(F)cc1)[C@H]2COc1ccc2c(c1)OCO2` yielded a pIC50 of 4.58.
With `CN1C2CC[C@@H]1[C@H](COc1ccc3c(c1)OCO3)[C@H](c1ccc(F)cc1)C2` the pIC50 was 5.54.
`CN1C2CC[C@@H]1[C@@H](COc1ccc3c(c1)OCO3)[C@H](c1ccc(F)cc1)C2` showed a pIC50 of 4.56.
`CN1C2CC[C@@H]1C[C@H](c1ccc(F)cc1)[C@@H]2COc1ccc2c(c1)OCO2` gave a pIC50 of 5.28.
Molecule `CN1C2CC[C@@H]1C[C@@H](c1ccc(F)cc1)[C@@H]2COc1ccc2c(c1)OCO2` has a pIC50 of 6.91.
`CN1C2CC[C@@H]1[C@@H](COc1ccc3c(c1)OCO3)[C@@H](c1ccc(F)cc1)C2` showed a pIC50 of 4.91.
For `Fc1ccc([C@H]2CC3CCC(N3)[C@H]2COc2ccc3c(c2)OCO3)cc1` (stereo in doubt; 4a), the pIC50 was 4.43.
Molecule `Fc1ccc([C@@H]2CC3CCC(N3)[C@H]2COc2ccc3c(c2)OCO3)cc1` (stereo in doubt; 4c) has a pIC50 of 7.84.
`Fc1ccc([C@@H]2CC3CCC(N3)[C@H]2COc2ccc3c(c2)OCO3)cc1` (stereo in doubt; 4d) gave a pIC50 of 4.76.
Molecule `Fc1ccc([C@H]2CC3CCC(N3)[C@H]2COc2ccc3c(c2)OCO3)cc1` (stereo in doubt; 4f) has a pIC50 of 5.70.

The molecules below were run against Sodium-dependent serotonin transporter (Rattus norvegicus, UniProt P31652) (assay: Inhibition of [3H]paroxetine (0.2 nM) binding to 5-HT transporter).
Sodium-dependent serotonin transporter, sequence (P31652 whole entry): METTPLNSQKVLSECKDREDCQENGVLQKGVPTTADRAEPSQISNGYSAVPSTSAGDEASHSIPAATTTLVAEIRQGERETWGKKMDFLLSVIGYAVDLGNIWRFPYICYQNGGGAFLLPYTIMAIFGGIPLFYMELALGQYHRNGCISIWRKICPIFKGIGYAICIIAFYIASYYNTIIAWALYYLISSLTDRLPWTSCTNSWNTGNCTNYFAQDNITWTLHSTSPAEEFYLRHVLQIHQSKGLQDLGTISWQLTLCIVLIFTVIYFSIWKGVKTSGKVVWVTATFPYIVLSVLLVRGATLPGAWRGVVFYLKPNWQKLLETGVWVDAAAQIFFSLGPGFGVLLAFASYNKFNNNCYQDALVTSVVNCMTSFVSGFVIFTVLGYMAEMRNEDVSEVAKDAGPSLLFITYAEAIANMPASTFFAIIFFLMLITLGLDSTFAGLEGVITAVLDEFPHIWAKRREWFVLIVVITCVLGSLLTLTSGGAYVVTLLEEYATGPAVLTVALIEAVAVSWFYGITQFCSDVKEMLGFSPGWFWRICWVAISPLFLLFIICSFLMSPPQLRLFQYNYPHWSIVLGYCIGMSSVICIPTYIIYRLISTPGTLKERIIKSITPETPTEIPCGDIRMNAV
Procedure, shortened: as §1
With `Fc1ccc([C@@H]2CC3CCC(N3)[C@@H]2COc2ccc3c(c2)OCO3)cc1` (stereo partly specified) the pIC50 was 7.25.
`Fc1ccc([C@H]2CC3CCC(N3)[C@@H]2COc2ccc3c(c2)OCO3)cc1` (stereo partly specified) gave a pIC50 of 7.05.
In the case of `CN1C2CC[C@@H]1C[C@H](c1ccc(F)cc1)[C@H]2COc1ccc2c(c1)OCO2`, the pIC50 was 7.28.
`CN1C2CC[C@@H]1[C@H](COc1ccc3c(c1)OCO3)[C@H](c1ccc(F)cc1)C2` was tested, and the pIC50 was 6.35.
With `CN1C2CC[C@@H]1[C@@H](COc1ccc3c(c1)OCO3)[C@H](c1ccc(F)cc1)C2` the pIC50 was 7.06.
In the case of `CN1C2CC[C@@H]1C[C@H](c1ccc(F)cc1)[C@@H]2COc1ccc2c(c1)OCO2`, the pIC50 was 6.53.
`CN1C2CC[C@@H]1C[C@@H](c1ccc(F)cc1)[C@@H]2COc1ccc2c(c1)OCO2` showed a pIC50 of 6.37.
In the case of `CN1C2CC[C@@H]1[C@@H](COc1ccc3c(c1)OCO3)[C@@H](c1ccc(F)cc1)C2`, the pIC50 was 6.75.
`Fc1ccc([C@H]2CC3CCC(N3)[C@H]2COc2ccc3c(c2)OCO3)cc1` (stereo in doubt; 4a) gave a pIC50 of 6.32.
Work on `Fc1ccc([C@@H]2CC3CCC(N3)[C@H]2COc2ccc3c(c2)OCO3)cc1` (stereo in doubt; 4c) yielded a pIC50 of 8.25.
Molecule `Fc1ccc([C@@H]2CC3CCC(N3)[C@H]2COc2ccc3c(c2)OCO3)cc1` (stereo in doubt; 4d) has a pIC50 of 6.37.
`Fc1ccc([C@H]2CC3CCC(N3)[C@H]2COc2ccc3c(c2)OCO3)cc1` (stereo in doubt; 4f) gave a pIC50 of 7.72.
